# Columns and labels:
# [1] = test system: tumors; details: cited from earlier work
# [2] = test system: U87MG gliomas; details: xenografted U87MG model; cited from earlier work
# [3] = test system: pre-clinical tumor models; details: variety of pre-clinical tumor models; cited from earlier work
# [4] = test system: VEGF and PDGF receptor families; details: in vitro; cited from earlier work
# [5] = test system: integrin αvβ3; assay: ^99mTc-3P-RGD2 SPECT/CT tumor uptake during linifanib therapy, MDA-MB-435 model; assay type: in vivo, athymic nude mice
# In short: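 Size-matched groups (n = 5; mean tumor 180 ± 90 mm3) of female nude mice with fat-pad MDA-MB-435 tumors received vehicle (0.15% HPMC, 2% ethanol, 5% Tween 80, 20% PEG400, 73% saline) or test compound at 12.5 mg/kg orally twice daily (>8 h apart) from day 0. Radiotracer (>95% radiochemical purity, in saline) was given i.v. Multi-pinhole SPECT/CT on days -1, 1, 4 and 11 was quantified as %ID and %ID/cm3.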
# [6] = test system: MDA-MB-435 tumors; assay: Tumor immunohistochemistry; assay type: in vivo, athymic nude mice
# In short: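 Fat-pad MDA-MB-435 tumors came from mice given vehicle or oral test compound (12.5 mg/kg twice daily) and were harvested on days -1, 1, 4 and 11. Frozen 5 μm OCT sections were fixed in ice-cold acetone (10 min) and blocked in 10% goat serum (30 min). They were stained 1 h with hamster anti-integrin β3 and rat anti-CD31 (1:100), then Cy3/FITC secondaries (1:100), and read by fluorescence microscopy. H&E sections were examined for blood vessels.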
# [7] = test system: PC-3 prostate tumors; details: xenografted PC-3 model; cited from earlier work
# [8] = test system: tumor; details: 2 days after sunitinib therapy; cited from earlier work
# [9] = test system: integrin αvβ3 and αvβ5; details: low concentrations; cited from earlier work
# [10] = 12.5 mg/kg orally twice daily, as early as 24 h, SPECT/CT quantification, n = 5
molecule,measurement,setting,value
Cc1nc(Nc2ncc(C(=O)Nc3c(C)cccc3Cl)s2)cc(N2CCN(CCO)CC2)n1 [dasatinib],uptake of ^64Cu-DOTA-RGD in the treated tumors,[1],significantly reduce
Cc1ccc(F)c(NC(=O)Nc2ccc(-c3cccc4[nH]nc(N)c34)cc2)c1 [linifanib],tumor uptake (%ID and %ID/cm^3) and T/M ratios of ^99mTc-3P-RGD2 after linifanib treatment,[2],significant decrease
same,effect on tumors in vivo,[3],pronounced regression of tumors
same,phosphorylation of members of VEGF and PDGF receptor families,[4],inhibit the phosphorylation
same,%ID tumor uptake of ^99mTc-3P-RGD2 in linifanib-treated group,[5]; [10],dramatic reduction
same,%ID/cm^3 tumor uptake of ^99mTc-3P-RGD2 in linifanib-treated group,[5]; [10],dramatic reduction
same,tumor uptake (%ID and %ID/g) of ^99mTc-3P-RGD2 in linifanib-treated group,[5]; over the next 10 days after the first 24 h of linifanib therapy,steady tumor uptake reduction
same,blood vessel density,"[6]; H&E staining of tumor slices, within 24 h after initiation of linifanib therapy",dramatically reduced
same,integrin αvβ3 on neovasculature,"[6]; IHC staining of tumor slices, after 24 h of linifanib therapy",disappeared almost completely
same,tumor cell integrin αvβ3 expression level,"[6]; IHC staining of tumor slices, during the 11-day period of linifanib therapy",decreased steadily
same,tumor volume or tumor uptake of ^99mTc-3P-RGD2 after linifanib treatment,[7],no significant changes
CCN(CC)CCNC(=O)c1c(C)[nH]c(/C=C2\C(=O)Nc3ccc(F)cc32)c1C [sunitinib],tumor uptake of [^18F]AH111585 after sunitinib therapy,[8],significantly reduced
Cilengitide,effect on tumor growth and angiogenesis,[9],stimulate tumor growth and angiogenesis

# Source: article PMC3841333 (Theranostics, 2013)
